Screening data deposited in PubChem by Johns Hopkins Ion Channel Center.
This is a sample that favours compounds with a hit; in the whole collection about 2.3% have one here.
TRPC4 agonist = opens the mouse TRPC4 cation channel; 310,000 tested, 0.49% active; AID 2237; Q9QUQ5; B-score at 10 µM; HEK293 TRPC4beta/mu-opioid, Fluo4 calcium fluorescence; stronger effect = higher value;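 active means B-score above 5 SD of library B-scores, and initial fluorescence ratio not above library mean plus 5 SD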;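 further: positive B-score marks a calcium rise read as TRPC4 activation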
Target sequence (Q9QUQ5 whole entry, looked up): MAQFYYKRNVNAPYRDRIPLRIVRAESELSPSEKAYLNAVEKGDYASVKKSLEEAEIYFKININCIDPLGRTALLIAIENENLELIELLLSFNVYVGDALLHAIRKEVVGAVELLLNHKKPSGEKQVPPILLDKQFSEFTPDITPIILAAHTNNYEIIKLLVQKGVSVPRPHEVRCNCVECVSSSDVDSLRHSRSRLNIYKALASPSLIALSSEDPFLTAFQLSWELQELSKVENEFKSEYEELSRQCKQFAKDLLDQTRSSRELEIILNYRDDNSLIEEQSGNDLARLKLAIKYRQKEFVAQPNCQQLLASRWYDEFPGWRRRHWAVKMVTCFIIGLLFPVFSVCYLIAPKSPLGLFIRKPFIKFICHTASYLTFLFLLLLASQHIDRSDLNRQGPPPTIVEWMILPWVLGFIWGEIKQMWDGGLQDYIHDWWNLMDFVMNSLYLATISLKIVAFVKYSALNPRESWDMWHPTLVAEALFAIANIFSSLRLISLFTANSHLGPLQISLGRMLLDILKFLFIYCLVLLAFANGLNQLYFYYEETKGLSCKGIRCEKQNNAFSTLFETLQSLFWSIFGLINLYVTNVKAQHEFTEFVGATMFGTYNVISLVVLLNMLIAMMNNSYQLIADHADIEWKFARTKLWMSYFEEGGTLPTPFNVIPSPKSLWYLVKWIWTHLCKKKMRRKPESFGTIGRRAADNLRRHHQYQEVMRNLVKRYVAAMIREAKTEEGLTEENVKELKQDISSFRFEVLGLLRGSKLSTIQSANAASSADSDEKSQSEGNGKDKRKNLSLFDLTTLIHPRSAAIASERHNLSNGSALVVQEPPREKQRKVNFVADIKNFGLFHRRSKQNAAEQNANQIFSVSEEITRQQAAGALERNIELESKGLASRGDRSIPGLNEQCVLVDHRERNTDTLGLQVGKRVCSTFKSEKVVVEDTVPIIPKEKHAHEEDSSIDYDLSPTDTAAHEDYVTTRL
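Incubation: 45 min room-temperature Fluo4 loading, 110 s read / System: HEK293 cells stably co-expressing mouse TRPC4beta and mu-opioid receptor / Signal: Fluo4 fluorescence, kinetic / Control set: buffer (low) and maximal DAMGO (high) / Measure: integrated baseline-normalised fluorescence ratio, converted to per-well B score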
TRPC6 inh = mouse TRPC6 channel inhibition. HEK293-TRPC6, membrane potential dye, ACh-evoked depolarization; stronger effect = lower value. B-score at 10 µM. Q61143. AID 2553. 310,000 tested, 1.1% active;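 active means B-score under library mean minus 3 SD, initial fluorescence not abnormally high, positive integrated signal ratio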;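 further: B-score derived from integrated fluorescence ratio over the kinetic read; more negative B-score means stronger inhibition of depolarization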
TRPC6 activator = activates the mouse TRPC6 cation channel | Q61143 | HEK293-TRPC6 membrane potential dye fluorescence; stronger effect = higher value | B-score at 10 µM | 310,000 tested, 0.13% active;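 active means B-score of the integrated fluorescence ratio above library mean plus 3 SD, and starting fluorescence ratio within library mean plus 5 SD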;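 further: higher score means more depolarization so channel activation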
TRPC4 inh = inhibitors of mouse TRPC4 channel; Q9QUQ5; HEK293 TRPC4beta/mu-opioid, DAMGO-evoked Fluo4 calcium flux; stronger effect = lower value; B-score at 10 µM; 300,000 tested, 0.39% active; AID 2247;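 active means B-score over 3 SD under the library average, no early fluorescence shift, positive overall ratio signal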
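Material: HEK293 cells with stable TRPC4beta plus mu-opioid receptor expression; probe or stimulus: DAMGO in two steps, submaximal then maximal; technique: Fluo4 calcium fluorescence by kinetic imaging, 5 s 1 Hz baseline; measure: integrated fluorescence ratio relative to baseline, converted to per-well B score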
TRPC4 potent = allosteric potentiators of mouse TRPC4 channel; 310,000 tested, 0.42% active; B-score at 10 µM; Q9QUQ5; HEK293 TRPC4beta/mu-opioid, DAMGO EC20, Fluo-4 Ca2+ flux; stronger effect = higher value;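 active means B-score of calcium response area above 5 SD of library B-scores, with initial fluorescence ratio within 5 SD of library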
TRPC4 sel inh 2 = second check of whether TRPC6 inhibitors also affect mouse TRPC4; shares compounds with TRPC6 inh; HEK293 TRPC4/MOR, membrane potential dye fluorescence; channel activated by saturating DAMGO dose; inhibition, % at 10 µM; 920 tested, 42% active; AID 2776;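 active means compounds whose fluorescence signal differed from control wells by over 3 SD, either direction, in both duplicate plates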
TRPC4 spec = selectivity of TRPC6 inhibitors: effect on mouse TRPC4 | shares compounds with TRPC6 inh | HEK293 TRPC4/mu-opioid, membrane potential fluorescence | activity change, negative = inhibition, % at 10 µM | 920 tested, 61% active | AID 2777;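 active means rise or fall in signal beyond 3 SD of buffer-only wells in both replicate plates, either sign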;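 further: integrated kinetic ratio of fluorescence range over baseline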
HEK293 MPD ctr 2-1 = parental HEK293 nonspecific activity of TRPC6 inhibitors, second screen | shares compounds with TRPC6 inh | parental HEK293 membrane potential dye fluorescence; maximal acetylcholine challenge after compound addition | signal change vs control, % at 10 µM | 920 tested, 31% active | AID 2779;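 active means membrane potential signal moving either way by over 3 SD of the maximum-effect control, in both duplicate plates, meaning non-specific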
HEK293 MPD ctr-1 = checks TRPC6 inhibitor effects in parental HEK293 cells. shares compounds with TRPC6 inh. parental HEK293 membrane potential dye fluorescence. membrane potential signal change, % at 10 µM. 920 tested, 60% active;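 active means membrane potential signal shifting up or down by more than 3 SD of buffer-only wells, on both duplicate plates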
HEK293 MPD ctr-2 = parental HEK293 nonspecific activity of TRPC6 modulators; shares compounds with TRPC6 inh; membrane potential dye fluorescence; membrane potential signal change, % at 10 µM; 2,400 tested, 51% active;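 active means membrane potential signal moves up or down beyond 5 SD from buffer-only wells, on both duplicate plates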
HEK293 MPD ctr 2-2 = parental HEK293 nonspecific activity of TRPC6 modulators, second screen; inhibition, % at 10 µM; shares compounds with TRPC6 inh; 2,400 tested, 14% active; AID 488926; membrane potential dye fluorescence; after compound, maximal acetylcholine stimulation;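 active means membrane potential signal drops by more than 5 SD from the mean control signal, in both duplicate plates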
TRPC4 ctr mod = tests whether TRPC6 modulators also affect mouse TRPC4; shares compounds with TRPC6 inh; HEK293 TRPC4/mu-opioid, membrane potential fluorescence; percent change from control (negative = decrease, positive = increase), % at 10 µM; 2,400 tested, 69% active;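 active means membrane potential signal moved up or down beyond 5 SD of buffer control wells, in both duplicate plates, actives on both sides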
TRPC4 ctr inh 2 = second selectivity test of TRPC6 modulators against mouse TRPC4; HEK293 TRPC4/mu-opioid, membrane potential dye fluorescence; stimulated with maximal-effect DAMGO; shares compounds with TRPC6 inh; inhibition, % at 10 µM; 2,400 tested, 55% active;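 active means drop in membrane potential signal beyond 5 SD of the control wells in both duplicate plates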;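 further: TRPC4 counter screen for TRPC6 hits run under conditions tuned for TRPC6 not TRPC4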
TRPC6 inh conf = mouse TRPC6 inhibitor confirmation; HEK293-TRPC6, membrane potential dye, ACh-evoked depolarization; inhibition, % at 10 µM; AID 488960; 3,300 tested, 43% active; shares compounds with TRPC6 inh;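 active means fluorescence ratio falls more than 5 SD below the full-stimulation control mean, in both duplicate runs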;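 further: integrated fluorescence ratio of peak minus minimum over baseline after agonist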
TRPC6 act confirm = mouse TRPC6 activator confirmation; shares compounds with TRPC6 inh; HEK293-TRPC6 membrane potential dye fluorescence, FDSS; activation, % at 10 µM; 2,800 tested, 11% active;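 active means ratio signal rise beyond 5 SD above unstimulated control wells' mean, seen in both duplicate runs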
Of the large screens only hits and unclear results are named; the others gave an inactive call (follow-up assays come after a bar, where shown).

CCOC(=O)c1c(C)[nH]c(C)c1S(=O)(=O)NCC1CCN(Cc2ccccc2OC)CC1	none
COc1ccc2c(n1)Sc1nc3ccccc3nc1N2	TRPC6 activator 19.1 | HEK293 MPD ctr-2 210.5% | HEK293 MPD ctr 2-2 inactive | TRPC4 ctr mod 105.5% | TRPC4 ctr inh 2 inactive | TRPC6 inh conf inactive | TRPC6 act confirm inactive
CCOC(=O)c1cn(CC2CC2)c2cc(F)c(F)cc2c1=O	TRPC6 inh -5.4 | HEK293 MPD ctr-2 -276% | HEK293 MPD ctr 2-2 inactive | TRPC4 ctr mod -48% | TRPC4 ctr inh 2 59% | TRPC6 inh conf 53% | TRPC6 act confirm inactive
CC(=O)C1C(=O)c2c(cccc2[N+](=O)[O-])C1=Nc1ccc(S(N)(=O)=O)cc1 (stereo not given)	TRPC6 inh -9.7 | HEK293 MPD ctr-2 -250% | HEK293 MPD ctr 2-2 inactive | TRPC4 ctr mod -51% | TRPC4 ctr inh 2 52% | TRPC6 inh conf inactive | TRPC6 act confirm inactive
OC(CCN1CCCCC1)(c1ccccc1)C1CCCCC1 (stereo not given)	TRPC6 inh -5.2 | HEK293 MPD ctr-2 208% | HEK293 MPD ctr 2-2 80% | TRPC4 ctr mod 42% | TRPC4 ctr inh 2 inactive | TRPC6 inh conf 78%
CCOC(=O)c1[nH]n(-c2ccc(Cl)cc2)c(=O)c1C	TRPC6 inh -7.77 | TRPC4 sel inh 2 inactive | TRPC4 spec inactive | HEK293 MPD ctr 2-1 inactive | HEK293 MPD ctr-1 inactive | TRPC6 inh conf inactive | TRPC6 act confirm inactive
CCCc1cc(C(=O)Cc2ccc(F)cc2)c(O)cc1O	none
O=C(O)c1cccc(Nc2nc(-c3cc4ccccc4oc3=O)cs2)c1	none
CCCc1ccc(/C=C2\C(=O)c3ccccc3C(O)=C2C(=O)OCC)cc1	none
CCOC(=O)c1ccc2ncc(C(=O)OCC)c(NCCN(C)C)c2c1	TRPC6 inh -9.5 | TRPC4 sel inh 2 inactive | TRPC4 spec -19% | HEK293 MPD ctr 2-1 inactive | HEK293 MPD ctr-1 -296% | TRPC6 inh conf inactive | TRPC6 act confirm inactive
Cc1nn(C)cc1C(C(=O)NC1CCCCC1)N(C(=O)Cc1cccs1)c1ccc(F)cc1 (stereo not given)	none
CN(C)CCN(C(=O)c1cccs1)c1nc2cc3c(cc2s1)OCCO3	TRPC6 inh -8 | TRPC4 sel inh 2 44% | TRPC4 spec -18% | HEK293 MPD ctr 2-1 inactive | HEK293 MPD ctr-1 -230% | TRPC6 inh conf 96% | TRPC6 act confirm inactive
Cc1cc(C)n(-c2nc(NCCN(C)C)c3c4c(sc3n2)COC(C)(C)C4)n1	TRPC6 inh -5.4 | HEK293 MPD ctr-2 inactive | HEK293 MPD ctr 2-2 inactive | TRPC4 ctr mod -13% | TRPC4 ctr inh 2 44% | TRPC6 inh conf inactive | TRPC6 act confirm inactive
CCN1CCN(c2ccc(S(=O)(=O)N3CCCCC3)cc2NC(=O)c2ccccc2)CC1	none
N=c1c(C(=O)NC2CCCCC2)cc2c(=O)n3ccccc3nc2n1Cc1ccccc1	TRPC6 inh -8 | HEK293 MPD ctr-2 -142% | HEK293 MPD ctr 2-2 inactive | TRPC4 ctr mod -36% | TRPC4 ctr inh 2 50% | TRPC6 inh conf 46% | TRPC6 act confirm inactive
CCCN1CCN(c2nc(-c3cccs3)nc3ccccc23)CC1	TRPC6 inh -6.06 | HEK293 MPD ctr-2 -63.5% | HEK293 MPD ctr 2-2 inactive | TRPC4 ctr mod -15.0% | TRPC4 ctr inh 2 52.0% | TRPC6 inh conf inactive | TRPC6 act confirm inactive
CC(C)CN1CCC(=O)N([C@H](CSc2ccc(Br)cc2)Cc2ccccc2)CC1	none
CCCn1c(SCC(=O)Nc2cc(Cl)ccc2Cl)n[nH]c1=O	none
Cc1cc(NC(=O)c2ccc3c(c2)C(=O)N(C)C3=O)no1	TRPC6 inh -6.1 | HEK293 MPD ctr-2 -99% | HEK293 MPD ctr 2-2 inactive | TRPC4 ctr mod -19% | TRPC4 ctr inh 2 inactive | TRPC6 inh conf inactive | TRPC6 act confirm inactive
O=C(c1ccc2c(=O)n3c(nc2c1)CCC3)N1CCN(S(=O)(=O)c2cccc(F)c2)CC1	none
CCCN(CCC)CCCNc1ccc(C(=O)Nc2cccc(OC)c2)cc1[N+](=O)[O-]	TRPC6 inh -7.3 | TRPC4 sel inh 2 55% | TRPC4 spec -18% | HEK293 MPD ctr 2-1 inactive | HEK293 MPD ctr-1 inactive | TRPC6 inh conf inactive | TRPC6 act confirm inactive
c1ccc(C2Nc3cccc4cccc(c34)N2)cc1	none
COc1nc(C)nc2c1sc1nc3c(cc12)COC(C)(C)C3	TRPC6 inh -6.4 | HEK293 MPD ctr-2 inactive | HEK293 MPD ctr 2-2 inactive | TRPC4 ctr mod -12% | TRPC4 ctr inh 2 inactive | TRPC6 inh conf inactive | TRPC6 act confirm inactive
Cc1cc(NCCCn2ccnc2)n2nc(-c3ccc(Cl)cc3)cc2n1	TRPC6 inh -11.1 | HEK293 MPD ctr-2 inactive | HEK293 MPD ctr 2-2 100.5% | TRPC4 ctr mod 20.0% | TRPC4 ctr inh 2 54.0% | TRPC6 inh conf 54.0% | TRPC6 act confirm inactive
CC1=NN(c2ccc(C(=O)OC(C)C)cc2)C(=O)/C1=C\C=C\c1ccco1	TRPC6 inh -6.3 | HEK293 MPD ctr-2 inactive | HEK293 MPD ctr 2-2 inactive | TRPC4 ctr mod inactive | TRPC4 ctr inh 2 45% | TRPC6 inh conf inactive | TRPC6 act confirm inactive
CCN1CCN(c2cc(C)c3cc(NC(=S)NCCN(C)C)ccc3n2)CC1	none
